Measured values gathered from unrelated publications.
Compare with care: the assays were run in different laboratories.
Cell line: HL-60
Observed: cell growth or viability

`COc1cc([C@@H]2c3cc4c(cc3[C@@H](O[C@@H]3O[C@@H]5CO[C@@H](C)O[C@H]5[C@H](O)[C@H]3O)[C@H]3COC(=O)[C@H]23)OCO4)cc(OC)c1O` has an IC50 of 310 nM (MTT; 48 h).
The IC50 of `COc1cc(Nc2nccc(-c3cnn4nc(OC)ccc34)n2)cc(C(F)(F)F)c1` is reported as 210 nM (ATP luminescence).
With `CN1c2ccccc2C(=O)N2[C@H](C(=O)Nc3ccc(C(=O)Nc4ccccc4N)cc3)Cc3c([nH]c4ccccc34)[C@@H]12` the IC50 was 560 nM.
`COc1cccc2c1C(=O)c1c(O)c3c(c(O)c1C2=O)C[C@@](O)(C(=O)CO)C[C@@H]3O[C@H]1C[C@H](N)[C@H](O)[C@H](C)O1` has an IC50 of 1080 nM (MTT; 72 h).
With `CC[C@@H](C)[C@H](N)C(=O)N1Cc2ccccc2C1` the IC50 was 2140 nM (ATP luminescence; 48 h).
For `COc1cc(/C=C/C(=O)CC(=O)/C=C/c2ccc(O)c(OC)c2)ccc1O`, the IC50 was 4100 nM (resazurin; 72 h, dark).
With `COc1ccc(-c2nc(C(=O)Nc3nnc(-c4cc5ccccc5[nH]4)s3)cc3c2[nH]c2ccccc23)cc1` the IC50 was 3830 nM (MTT; 72 h).
With `CC(C)[C@H](N)C(=O)N1CCC[C@H]1B(O)O` the IC50 was 115 nM (ATP luminescence; 48 h).
`O=C(Nc1nnc(-c2cc3ccccc3[nH]2)s1)c1cc2c([nH]c3ccccc32)c(-c2ccc(F)cc2)n1` has an IC50 of 9850 nM (MTT; 72 h).
For `COc1ccc(C(=O)CC(=O)c2ccc(C(C)(C)C)cc2)cc1`, the IC50 was about 30000 nM (dark).
For `COc1cc(O)c(C(=O)c2ccccc2)cc1S(=O)(=O)O`, the IC50 was over 100000 nM (resazurin; 72 h, dark).
With `CCCCN(Cc1ccc(C(=O)NO)cc1)C(=O)Nc1ccccc1` the IC50 was 894 nM (ATP luminescence; 72 h).
